Reference: ChEMBL document CHEMBL3997810, “A Novel Potent Anticancer Compound Optimized from a Natural Oridonin Scaffold Induces Apoptosis and Cell Cycle Arrest through the Mitochondrial Pathway” (J Med Chem, 2017)
The source made the active and inactive calls. The rule behind the calls is not given here.

Tests used:
MGC-803 = assay: Antiproliferative activity against human MGC803 cells after 72 hrs by MTT assay; format: functional, cell-based; details: MGC-803, 72 h
How it was run: (§1)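 MGC-803 and MCF-7 cells grown in DMEM (MCF-7 with 1× NEAA); Bel-7402 and K562 grown in RPMI 1640; all media with 10% FBS. Cells seeded at 3500/well, pre-incubated 24 h, then exposed to compounds in fresh medium (DMSO ≤0.25%) for 72 h at 37 °C. MTT read-out at 570 nm. Quadruplicate wells, repeated three times; means ± SD (n = 3).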

Bel-7402 [1] = assay: Antiproliferative activity against human Bel7402 cells after 72 hrs by MTT assay; format: functional, cell-based; details: Bel-7402, 72 h; how it was run: as §1
MCF7 [2] = assay: Antiproliferative activity against human MCF7 cells after 72 hrs by MTT assay; format: functional, cell-based; details: MCF7, 72 h; how it was run: as §1
K562 = assay: Antiproliferative activity against human K562 cells after 72 hrs by MTT assay; format: functional, cell-based; details: K562, 72 h; how it was run: as §1
KB 3-1 = assay: Antiproliferative activity against human KB-3-1 cells after 48 hrs by MTT assay; format: functional, cell-based; details: KB 3-1, 48 h
How it was run: (§2)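 Colorimetric MTT assay. KB-3-1, NCI-H460 and Bel-7404 cells were seeded at 4000 cells/well; resistant KB/CP4, NCI-H460/MX20 and Bel-7404/CP20 were seeded at 7000 cells/well. Cells were pre-incubated 24 h at 37 °C, 5% CO2, then exposed to a compound concentration series for 48 h with DMSO ≤0.25%. Absorbance read at 570 nm. Quadruplicate wells, three repeats; means ± SD.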

[3] = Antiproliferative activity against human KB/CP4 cells after 48 hrs by MTT assay; format: functional, cell-based; details: KB/CP4, 48 h; how it was run: as §2
NCI-H460 = assay: Antiproliferative activity against human NCI-H460 cells after 48 hrs by MTT assay; format: functional, cell-based; details: NCI-H460, 48 h; how it was run: as §2
[4] = Antiproliferative activity against human NCI-H460/MX20 cells after 48 hrs by MTT assay; format: functional, cell-based; details: NCI-H460/MX20, 48 h; how it was run: as §2
BEL-7404 tumor cell line = assay: Antiproliferative activity against human Bel7404 cells after 48 hrs by MTT assay; format: functional, cell-based; details: BEL-7404, 48 h; how it was run: as §2
[5] = Antiproliferative activity against human BEL7404/CP20 cells after 48 hrs by MTT assay; format: functional, cell-based; details: BEL7404/CP20, 48 h; how it was run: as §2
[6] = Selectivity ratio of IC50 for human KB/CP4 cells to IC50 for human KB-3-1 cells
Bel-7402 [7] = assay: Antiproliferative activity against human Bel7402 cells at 1 uM after 72 hrs by MTT assay; format: functional, cell-based
MCF7 [8] = assay: Cytotoxicity against human MCF7 cells at 10 to 50 uM after 24 hrs by LDH assay; format: functional, cell-based
How it was run: (§3)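 Membrane integrity assay on MCF-7 and Bel-7402 cells seeded at ~5 × 10^3 per well for 24 h, then given compounds at 10, 20 or 50 μM. Culture medium collected and assayed with CytoTox-ONE LDH reagent for 10 min, followed by stop solution. Fluorescence read at Ex 560/Em 590 nm. Expressed as percentage of unstimulated cells.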

Bel-7402 [9] = assay: Cytotoxicity against human Bel7402 cells at 10 to 50 uM after 24 hrs by LDH assay; format: functional, cell-based; how it was run: as §3

Row | SMILES | IC50 (MGC-803) | IC50 (Bel-7402 [1]) | IC50 (MCF7 [2]) | IC50 (K562) | IC50 (KB 3-1) | IC50 [3] | IC50 (NCI-H460) | IC50 [4] | IC50 (BEL-7404 tumor cell line) | IC50 [5] | Ratio IC50 [6] | Activity (Bel-7402 [7]) | Activity (MCF7 [8]) | Activity (Bel-7402 [9])
1 | C=C1C(=O)[C@]23[C@H](OC(=O)C4CCCCC4)[C@H]1CC[C@H]2[C@]12C=CCC(C)(C)[C@H]1[C@H](O)[C@]3(O)OC2 | 3.6 µM | 4.06 µM | 5.83 µM | 3.22 µM | – | – | – | – | – | – | – | – | – | –
2 | C=C1C(=O)[C@]23[C@H](OC(=O)c4ccc(Br)cc4)[C@H]1CC[C@H]2[C@]12C=CCC(C)(C)[C@H]1[C@H](O)[C@]3(O)OC2 | 2.01 µM | 1.06 µM | 0.14 µM | 0.33 µM | 5.82 µM | 3.24 µM | 5.31 µM | 4.73 µM | 5.35 µM | 6.05 µM | <1 | – | – | –
3 | C=C1C(=O)[C@]23[C@H](OC(=O)c4c(OC)cccc4OC)[C@H]1CC[C@H]2[C@]12C=CCC(C)(C)[C@H]1[C@H](O)[C@]3(O)OC2 | 21.2 µM | 45.3 µM | 12.5 µM | 6.85 µM | – | – | – | – | – | – | – | – | – | –
4 | C=C1C(=O)[C@]23[C@H](OC(=O)c4cc(F)c(F)c(F)c4F)[C@H]1CC[C@H]2[C@]12C=CCC(C)(C)[C@H]1[C@H](O)[C@]3(O)OC2 | 1 µM | 1.58 µM | 2.11 µM | 1.83 µM | – | – | – | – | – | – | – | – | – | –
5 | O=c1[nH]cc(F)c(=O)[nH]1 [FLUOROURACIL] | 3.12 µM | 2.25 µM | 1.75 µM | 3.54 µM | – | – | – | – | – | – | – | – | – | –
6 | C=C1C(=O)[C@]23[C@H](OC(C)=O)[C@H]1CC[C@H]2[C@]12C=C[C@H](OC(C)=O)C(C)(C)[C@H]1[C@H](O)[C@]3(O)OC2 | 3.09 µM | 2.07 µM | 4.13 µM | 1.88 µM | – | – | – | – | – | – | – | Active | – | –
7 | C=C1C(=O)[C@]23[C@H](OC(=O)CCCCCCC)[C@H]1CC[C@H]2[C@]12C=CCC(C)(C)[C@H]1[C@H](O)[C@]3(O)OC2 | 2.71 µM | 4.34 µM | 2.44 µM | 3 µM | – | – | – | – | – | – | – | – | inactive | inactive
8 | C=C1C(=O)[C@]23[C@H](OC(=O)c4ccccc4C(F)(F)F)[C@H]1CC[C@H]2[C@]12C=CCC(C)(C)[C@H]1[C@H](O)[C@]3(O)OC2 | 2.46 µM | 3.18 µM | 2.66 µM | 2.96 µM | – | – | – | – | – | – | – | – | – | –
9 | C=C1C(=O)[C@]23[C@H](OC(C)=O)[C@H]1CC[C@H]2[C@]12C=CCC(C)(C)[C@H]1[C@H](O)[C@]3(O)OC2 | 1.82 µM | 1.67 µM | 2.57 µM | 1.67 µM | – | – | – | – | – | – | – | – | – | –
10 | C=C1C(=O)[C@]23[C@H](O)[C@H]1CC[C@H]2[C@@]12CO[C@@]3(O)[C@@H](O)[C@@H]1C(C)(C)C[C@H](Cl)[C@H]2O | 3.18 µM | 1.69 µM | 3.43 µM | 2.3 µM | 6.54 µM | 5.92 µM | 8.8 µM | 49 µM | 6.96 µM | 5.98 µM | <1 | – | inactive | inactive
11 | C=C1C(=O)[C@]23[C@H](OC(=O)CCCC)[C@H]1CC[C@H]2[C@]12C=CCC(C)(C)[C@H]1[C@H](O)[C@]3(O)OC2 | 6.19 µM | 6 µM | 2.49 µM | 1.74 µM | – | – | – | – | – | – | – | – | – | –
12 | C=C1C(=O)[C@@]23[C@@H]4OC(C)(C)O[C@@]25OC[C@]2(C=CCC(C)(C)[C@H]2[C@@H]5O)[C@@H]3CC[C@@H]14 | 3.61 µM | 3.66 µM | 1.49 µM | 7.98 µM | – | – | – | – | – | – | – | Active | – | –
13 | C=C1C(=O)[C@]23[C@H](OC(=O)c4ccnc(Cl)c4)[C@H]1CC[C@H]2[C@]12C=CC(=O)C(C)(C)[C@H]1[C@H](O)[C@]3(O)OC2 | 3.76 µM | 3.3 µM | 5.15 µM | 2.94 µM | – | – | – | – | – | – | – | – | – | –
14 | C=C1C(=O)[C@]23[C@H](OC(=O)c4cccc(C)c4C)[C@H]1CC[C@H]2[C@]12C=CCC(C)(C)[C@H]1[C@H](O)[C@]3(O)OC2 | 3.78 µM | 2.33 µM | 3.58 µM | 1.68 µM | – | – | – | – | – | – | – | – | – | –
15 | C=C1C(=O)[C@@]23[C@@H]4OC(C)(C)O[C@@]25OC[C@]2([C@@H]6O[C@@H]6CC(C)(C)[C@H]2[C@@H]5O)[C@@H]3CC[C@@H]14 | 1.42 µM | 1.32 µM | 1.58 µM | 1.66 µM | – | – | – | – | – | – | – | Active | – | –
16 | C=C1C(=O)[C@]23[C@H](OC(=O)c4cccc(Cl)c4)[C@H]1CC[C@H]2[C@]12C=CCC(C)(C)[C@H]1[C@H](O)[C@]3(O)OC2 | 3.65 µM | 4.16 µM | 2.8 µM | 2.23 µM | – | – | – | – | – | – | – | – | – | –
17 | C=C1C(=O)[C@]23[C@H](OC(=O)/C=C/c4cc(OC)c(OC)c(OC)c4)[C@H]1CC[C@H]2[C@]12C=CCC(C)(C)[C@H]1[C@H](O)[C@]3(O)OC2 | 3.91 µM | 2.44 µM | 2.36 µM | 0.55 µM | – | – | – | – | – | – | – | – | – | –
18 | C=C1C(=O)[C@]23[C@H](OC(=O)/C=C/c4cccc([N+](=O)[O-])c4)[C@H]1CC[C@H]2[C@]12C=CCC(C)(C)[C@H]1[C@H](O)[C@]3(O)OC2 | 2.47 µM | 1.77 µM | 1.37 µM | 0.58 µM | – | – | – | – | – | – | – | – | – | –
19 | C=C1C(=O)[C@]23[C@H](O)[C@H]1CC[C@H]2[C@@]12CO[C@@]3(O)[C@@H](O)[C@@H]1C(C)(C)C[C@H]1O[C@H]12 | 5.74 µM | 5.77 µM | 5.37 µM | 1.59 µM | 21 µM | 7.74 µM | 8.81 µM | 11.2 µM | 13.7 µM | 21.6 µM | <1 | – | inactive | inactive
20 | C=C1C(=O)[C@]23[C@H](OC(C)=O)[C@H]1CC[C@H]2[C@]12C=CC(=O)C(C)(C)[C@H]1[C@H](O)[C@]3(O)OC2 | 5.19 µM | 3.61 µM | 9.41 µM | 4.64 µM | – | – | – | – | – | – | – | – | – | –
21 | C=C1C(=O)[C@@]23[C@@H]4OC(C)(C)O[C@@]25OC[C@]2([C@@H](OS(C)(=O)=O)CCC(C)(C)[C@H]2[C@@H]5O)[C@@H]3CC[C@@H]14 | – | – | – | – | – | – | – | – | – | – | – | Active | – | –
22 | C=C1C(=O)[C@]23[C@H](OC(=O)/C=C/c4ccc(OC)cc4)[C@H]1CC[C@H]2[C@]12C=CCC(C)(C)[C@H]1[C@H](O)[C@]3(O)OC2 | 2.91 µM | 2.42 µM | 0.95 µM | 0.88 µM | – | – | – | – | – | – | – | – | – | –
23 | C=C1C(=O)[C@]23[C@H](O)[C@H]1CC[C@H]2[C@]12C=C[C@H](O)C(C)(C)[C@H]1[C@H](O)[C@]3(O)OC2 | 61.1 µM | 25.5 µM | 303 µM | 41.1 µM | – | – | – | – | – | – | – | – | – | –
24 | C=C1C(=O)[C@]23[C@H](OC(=O)/C=C/c4ccc(F)cc4)[C@H]1CC[C@H]2[C@]12C=CCC(C)(C)[C@H]1[C@H](O)[C@]3(O)OC2 | 5.11 µM | 2.58 µM | 2.51 µM | 1.34 µM | – | – | – | – | – | – | – | – | – | –
25 | C=C1C(=O)[C@]23[C@H](OC(=O)c4ccc([N+](=O)[O-])cc4)[C@H]1CC[C@H]2[C@]12C=CCC(C)(C)[C@H]1[C@H](O)[C@]3(O)OC2 | 6.39 µM | 5.14 µM | 4.47 µM | 1.7 µM | – | – | – | – | – | – | – | – | – | –
26 | C=C1C(=O)[C@]23[C@H](OC(=O)c4ccccc4C(F)(F)F)[C@H]1CC[C@H]2[C@]12C=CC(=O)C(C)(C)[C@H]1[C@H](O)[C@]3(O)OC2 | 3.61 µM | 2.93 µM | 3.84 µM | 2.61 µM | – | – | – | – | – | – | – | – | – | –
27 | C=C1C(=O)[C@]23[C@H](OC(=O)c4cc(C)ccc4C)[C@H]1CC[C@H]2[C@]12C=CCC(C)(C)[C@H]1[C@H](O)[C@]3(O)OC2 | 6.94 µM | 7.11 µM | 6.14 µM | 4.19 µM | – | – | – | – | – | – | – | – | – | –
28 | C=C1C(=O)[C@]23[C@H](OC(=O)/C=C/c4ccccc4OC)[C@H]1CC[C@H]2[C@]12C=CCC(C)(C)[C@H]1[C@H](O)[C@]3(O)OC2 | 2.46 µM | 2.22 µM | 0.82 µM | 0.43 µM | 8.31 µM | 4.61 µM | 5.31 µM | 5.53 µM | 6.06 µM | 6.87 µM | <1 | – | – | –
